Columns and labels:
[1] = Antiproliferative activity against MDR human HL60R cell line
[2] = target: Breakpoint cluster region protein/Tyrosine-protein kinase ABL1 (Homo sapiens, UniProt P00519+P11274); assay: Antiproliferative activity against human K562 cell line expressing Bcr-Abl
Method in brief: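 Cell growth inhibition measured by counting cells with an automatic cell counter in sensitive HL60, MDR HL60R and Bcr-Abl-expressing K562 cells. IC50 is the concentration inhibiting 50% of cell growth.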

Chain of Breakpoint cluster region protein/Tyrosine-protein kinase ABL1 (P00519 whole entry): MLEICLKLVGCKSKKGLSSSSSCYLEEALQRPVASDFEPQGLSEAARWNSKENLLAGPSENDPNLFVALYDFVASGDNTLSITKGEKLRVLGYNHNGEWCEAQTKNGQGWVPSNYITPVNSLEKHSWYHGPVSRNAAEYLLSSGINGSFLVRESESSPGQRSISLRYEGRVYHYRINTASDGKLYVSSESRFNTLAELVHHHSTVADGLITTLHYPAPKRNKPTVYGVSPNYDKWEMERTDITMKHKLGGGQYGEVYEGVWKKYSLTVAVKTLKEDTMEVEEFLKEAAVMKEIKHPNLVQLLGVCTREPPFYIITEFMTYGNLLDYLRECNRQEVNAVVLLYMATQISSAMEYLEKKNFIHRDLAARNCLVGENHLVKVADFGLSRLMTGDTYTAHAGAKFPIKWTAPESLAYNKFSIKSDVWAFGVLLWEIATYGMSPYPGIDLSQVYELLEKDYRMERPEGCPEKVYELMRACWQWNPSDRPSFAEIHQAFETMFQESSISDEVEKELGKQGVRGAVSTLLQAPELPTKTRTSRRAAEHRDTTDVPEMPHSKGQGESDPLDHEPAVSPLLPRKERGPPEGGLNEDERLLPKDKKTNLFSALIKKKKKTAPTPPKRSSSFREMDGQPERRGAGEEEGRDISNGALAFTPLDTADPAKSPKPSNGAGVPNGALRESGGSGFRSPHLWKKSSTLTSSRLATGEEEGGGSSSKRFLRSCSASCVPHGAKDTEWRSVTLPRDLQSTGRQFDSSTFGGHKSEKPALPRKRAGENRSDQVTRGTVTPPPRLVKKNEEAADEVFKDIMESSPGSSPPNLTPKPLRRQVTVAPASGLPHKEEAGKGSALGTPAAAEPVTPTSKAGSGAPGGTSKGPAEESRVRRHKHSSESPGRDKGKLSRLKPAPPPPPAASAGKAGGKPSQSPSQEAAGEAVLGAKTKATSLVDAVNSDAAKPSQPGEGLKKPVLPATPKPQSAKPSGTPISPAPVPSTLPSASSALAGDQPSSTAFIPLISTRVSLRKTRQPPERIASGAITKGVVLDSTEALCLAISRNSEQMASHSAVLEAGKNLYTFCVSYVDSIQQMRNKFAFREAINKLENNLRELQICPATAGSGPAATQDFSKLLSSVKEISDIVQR
Chain of Breakpoint cluster region protein/Tyrosine-protein kinase ABL1 (P11274 whole entry): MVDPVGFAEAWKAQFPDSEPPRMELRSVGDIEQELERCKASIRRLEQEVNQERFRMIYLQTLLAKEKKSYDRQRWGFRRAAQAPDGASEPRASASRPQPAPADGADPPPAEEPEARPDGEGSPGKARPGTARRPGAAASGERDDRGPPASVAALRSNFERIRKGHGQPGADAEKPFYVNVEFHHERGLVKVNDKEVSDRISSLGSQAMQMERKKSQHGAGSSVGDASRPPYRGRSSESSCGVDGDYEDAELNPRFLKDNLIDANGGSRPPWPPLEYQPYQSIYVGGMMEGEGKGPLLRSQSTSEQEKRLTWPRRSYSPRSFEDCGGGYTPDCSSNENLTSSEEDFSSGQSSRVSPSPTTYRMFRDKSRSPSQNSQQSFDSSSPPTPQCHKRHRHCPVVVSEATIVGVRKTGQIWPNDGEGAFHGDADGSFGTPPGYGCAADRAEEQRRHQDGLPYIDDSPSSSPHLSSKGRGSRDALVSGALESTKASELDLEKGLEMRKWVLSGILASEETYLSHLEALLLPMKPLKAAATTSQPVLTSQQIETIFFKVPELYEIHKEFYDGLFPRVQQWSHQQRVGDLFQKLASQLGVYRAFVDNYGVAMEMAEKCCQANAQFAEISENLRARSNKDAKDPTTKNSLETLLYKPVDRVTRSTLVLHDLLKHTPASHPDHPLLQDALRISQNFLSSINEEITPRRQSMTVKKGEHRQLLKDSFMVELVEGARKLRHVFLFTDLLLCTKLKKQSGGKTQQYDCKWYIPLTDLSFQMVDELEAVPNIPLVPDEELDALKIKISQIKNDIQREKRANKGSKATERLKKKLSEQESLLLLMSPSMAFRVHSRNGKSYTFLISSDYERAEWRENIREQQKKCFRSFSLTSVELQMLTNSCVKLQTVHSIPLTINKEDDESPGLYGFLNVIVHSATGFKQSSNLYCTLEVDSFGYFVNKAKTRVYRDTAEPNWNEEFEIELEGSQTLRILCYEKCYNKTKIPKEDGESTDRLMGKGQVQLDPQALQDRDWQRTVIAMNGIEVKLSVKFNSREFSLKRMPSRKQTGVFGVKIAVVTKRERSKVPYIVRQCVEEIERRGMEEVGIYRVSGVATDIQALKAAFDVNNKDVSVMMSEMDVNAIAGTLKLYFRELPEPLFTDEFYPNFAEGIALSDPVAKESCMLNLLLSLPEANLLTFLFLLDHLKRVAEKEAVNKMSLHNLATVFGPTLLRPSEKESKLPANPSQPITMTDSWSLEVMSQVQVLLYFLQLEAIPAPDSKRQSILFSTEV

For Oc1ccc(-c2cccc(-c3cc(O)cc(O)c3)c2)cc1 [[1,1';3',1'']-terphenyl-4,3'',5''-triol], which IC50 [1] is on record?
Its IC50 is 58 µM.

What about the IC50 [2] of the same compound?
Its IC50 is 20 µM.

Which IC50 [1] does the source give for COc1cc(/C=C/c2cc(OC)c(O)c(OC)c2)cc(OC)c1 [4-[(E)-2-(3,5-dimethoxy-phenyl)-vinyl]-2,6-dimethoxy-phenol] here?
Its IC50 is > 100 µM.

What about the IC50 [2] of the same compound?
The IC50 was 23 µM.

For Oc1ccc(-c2ccc(-c3cc(O)cc(O)c3)cc2)cc1 [[1,1';4',1'']-terphenyl-4,3'',5''-triol], which IC50 [1] is on record?
Its IC50 is 23 µM.

And the IC50 [2]?
Its IC50 is 20 µM.

For COc1ccc(-c2cccc(-c3cc(OC)cc(OC)c3)c2)cc1 [4,3'',5''-trimethoxy-[1,1';3',1'']-terphenyl], which IC50 [1] is on record?
The IC50 was 80 µM.

And the IC50 [2]?
The IC50 was 10 µM.

With Oc1ccc(-c2ccccc2-c2cc(O)cc(O)c2)cc1 [[1,1';2',1'']-terphenyl-4,3'',5''-triol] as the compound, how does the IC50 [1] read?
Its IC50 is 12 µM.

What about the IC50 [2] of the same compound?
Its IC50 is 8 µM.

For COc1cc(/C=C/c2cc(C(C)(C)C)c(O)c(C(C)(C)C)c2)cc(OC)c1 [2,6-di-tert-butyl-4-[(E)-2-(3,5-dimethoxy-phenyl)-vinyl]-phenol], which IC50 [2] is on record?
Its IC50 is > 100 µM.

Which IC50 [2] does the source give for Oc1cc(O)cc(-c2ccc3cc(O)ccc3c2)c1 [5-(6-hydroxy-naphtalen-2-yl)-benzene-1,3-diol] here?
The IC50 was 20 µM.

With COc1cc(OC)cc(-c2cccc(-c3ccc(O)cc3)c2)c1 [3'',5''-dimethoxy-[1,1';3',1'']-terphenyl-4-ol] as the compound, how does the IC50 [1] read?
The IC50 was 20 µM.

What about the IC50 [2] of the same compound?
Its IC50 is 14 µM.

Which results are given for COc1cc(OC)cc(-c2ccccc2-c2ccc(O)cc2)c1 [3'',5''-dimethoxy-[1,1';2',1'']-terphenyl-4-ol]?
IC50 [1]: 28 µM; IC50 [2]: 14 µM

Which IC50 [1] does the source give for COc1cc(OC)cc(-c2ccc3cc(O)ccc3c2)c1 [6-(3,5-dimethoxy-phenyl)-naphthalen-2-ol] here?
Its IC50 is 16 µM.

And the IC50 [2]?
Its IC50 is 42 µM.

With COc1cc(OC)cc(-c2ccc3cc(OC)ccc3c2)c1 [2-(3,5-Dimethoxy-phenyl)-6-methoxy-naphthalene] as the compound, how does the IC50 [1] read?
The IC50 was > 100 µM.

What about the IC50 [2] of the same compound?
Its IC50 is > 100 µM.

Which IC50 [2] does the source give for COc1ccc(-c2ccccc2-c2cc(OC)cc(OC)c2)cc1 [4,3'',5''-trimethoxy-[1,1';2',1'']-terphenyl] here?
The IC50 was 6 µM.

For COc1ccc(-c2ccc(-c3cc(OC)cc(OC)c3)cc2)cc1 [4,3'',5''-trimethoxy-[1,1';4',1'']-terphenyl], which IC50 [1] is on record?
The IC50 was > 100 µM.

What about the IC50 [2] of the same compound?
Its IC50 is > 100 µM.

With COc1cc(/C=C/c2cc(Cl)ccc2O)cc(OC)c1 [4-chloro-2-[(E)-2-(3,5-dimethoxy-phenyl)-vinyl]-phenol] as the compound, how does the IC50 [2] read?
The IC50 was 16 µM.

With COc1ccc(/C=C/c2cc(OC)cc(OC)c2)cc1 as the compound, how does the IC50 [2] read?
The IC50 was 10 µM.

Which IC50 [1] does the source give for COc1cc(/C=C/c2ccccc2O)cc(OC)c1 [2-[(E)-2-(3,5-dimethoxy-phenyl)-vinyl]-phenol] here?
Its IC50 is 68 µM.

What about the IC50 [2] of the same compound?
The IC50 was 24 µM.

Which IC50 [1] does the source give for COc1cc(/C=C/c2ccc(O)cc2)cc(OC)c1 [4-[2-(3,5-Dimethoxy-phenyl)-vinyl]-phenol] here?
Its IC50 is 42 µM.

What about the IC50 [2] of the same compound?
Its IC50 is 10 µM.

What does the source list for COc1cc(/C=C/c2cccc(O)c2)cc(OC)c1 [3-[(E)-2-(3,5-Dimethoxy-phenyl)-vinyl]-phenol]?
IC50 [1]: > 100 µM; IC50 [2]: 26 µM

Which IC50 [1] does the source give for Oc1ccc(/C=C/c2cc(O)cc(O)c2)cc1 [5-[(E)-2-(4-hydroxyphenyl)ethenyl]benzene-1,3-diol] here?
The IC50 was 60 µM.

And the IC50 [2]?
The IC50 was 28 µM.

With COc1cc(/C=C/c2cccc(OC)c2O)cc(OC)c1 [2-[(E)-2-(3,5-dimethoxyphenyl)vinyl]-6-methoxyphenol] as the compound, how does the IC50 [2] read?
Its IC50 is 8 µM.

What does the source list for COc1cc(OC)cc(-c2ccc(-c3ccc(O)cc3)cc2)c1 [3'',5''-dimethoxy-[1,1';4,1'']-terphenyl-4-ol]?
IC50 [1]: 23 µM; IC50 [2]: 35 µM

— BindingDB's records for doi:10.1021/jm060253o (University of Bologna, 2006)
